Laboratory results published in the RNAGym collection of RNA variant scans (doi:10.1038/s41586-018-0170-7).

B1: tRNA (parent)
chain: GUUCCGUUGGCGUAAUGGUAACGCGUCUCCCUCCUAAGGAGAAGACUGCGGGUUCGAGUCCCGUACGGAACG

Variants of: B1
Assay: yeast fitness, log relative to wild type (ln ratio); higher = fitter; tRNA-Arg(CCU), competitive growth, 37 C, 1 M NaCl
In short: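 Fitness is the natural log of each genotype's generations divided by the wild type's. Generations were derived as OD-scaled log2 output/input frequency from 125 bp paired-end Illumina counts, weighting replicates by inverse variance. Pools of the tRNA-Arg(CCU) variant library, on a HIS3 centromeric plasmid in BY4742 lacking the chromosomal gene, grew ~6.5 generations (~26.5 h) in SC-HIS 1M NaCl at 37 °C after 4 generations in SC-HIS at 30 °C.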

Row | Variant | yeast fitness (ln)
1 | G1A G6U A43C C46U A69G A70U C71U | -0.434
2 | G1A G6U A43C C46U C66A A70U C71U | -0.334
3 | G1A G6U A43C C46U C66A A69G A70U | -0.474
4 | G1A G6U A43C C46U C66A A69G A70G | -0.258
5 | G1A G6U A43C C66U A69G A70U | -0.452
6 | G1A G6U A43C C66U A69G A70G | -0.469
7 | G1A G6U A70U C71U | -0.213
8 | G1A G6U C27U A43C C46U C66U | -0.475
9 | G1A G6U C27U A43C C46U C66A | -0.168
10 | G1A G6A C27U A43C C46U C66U A69G A70G C71U | -0.324
11 | G1A G6U C27U A43C C66A A69G A70U C71U | -0.281
12 | G1A G6A C27U C66U A70G | -0.187
13 | G1A G6A C27U C66U A70U | -0.431
14 | G1A G6A C66U A70G C71U | -0.0543
15 | G1A G6A C46U A69G C71U | -0.252
16 | G1A G6U C46U A69G A70G C71U | -0.216
17 | G1A G6U C27U A43C C66U A69G A70G C71U | -0.497
18 | G1A G6U C27U C46U C66U | -0.313
19 | G1A G6U C27U C46U C66A | -0.32
20 | G1A G6A C27U A43C C66U C71U | -0.505
21 | G1A G6U C27U C66U A69G C71U | -0.295

Row | Variant | yeast fitness (ln)
22 | G1A G6U C27U C66U A69G A70U C71U | -0.45
23 | G1A G6U C27U C46U C66A A70U | -0.249
24 | G1A G6U C27U C46U C66A A70G | -0.233
25 | G1A G6U A43C C46U C66A A69G A70G C71U | -0.393
26 | G1A G6A C27U A43C C46U C66U A70U | -0.318
27 | G1A G6A C27U A43C C46U C66U A70G | -0.27
28 | G1A G6A C27U A43C C66A A69G A70G C71U | -0.299
29 | G1A G6A C27U C66U | -0.283
30 | G1A G6U A43C C46U C66A A70G C71U | -0.237
31 | G1A G6A C27U C46U C66U A70U C71U | -0.478
32 | G1A G6U A43C A69G A70U | -0.326
33 | G1A G6U A43C A69G A70G | -0.54
34 | G1A G6A C27U C66U A70G C71U | -0.566
35 | G1A G6U A43C C46U C66U A69G A70U C71U | -0.429
36 | G1A G6U C27U C46U C66A C71U | -0.0536
37 | G1A G6U C27U A43C C66A A70U C71U | -0.608
38 | G1A G6U C27U A43C C46U A70U | -0.346
39 | G1A G6U C27U A43C C46U A70G | -0.385
40 | G1A G6A C27U C46U A69G A70G | -0.224
41 | G1A G6A C27U C46U A69G A70U | -0.24
42 | G1A G6A C27U C46U | -0.143

Row | Variant | yeast fitness (ln)
43 | G1A G6U C27U A43C A69G C71U | -0.557
44 | G1A G6U A43C C46U A70G | -0.201
45 | G1A G6U A43C C46U A70U | -0.219
46 | G1A G6A C27U A43C C46U C66U | -0.131
47 | G1A G6A C27U A43C C46U C66A A70G C71U | -0.293
48 | G1A G6A C66A A70U | -0.0411
49 | G1A G6A C46U A69G A70G | -0.123
50 | G1A G6A C46U A69G A70U | -0.0698
51 | G1A G6U A43C C46U C66A A70G | -0.17
52 | G1A G6U A43C C46U C66A A70U | -0.242
53 | G1A G6U C27U C46U A69G A70U | -0.299
54 | G1A G6U C27U C46U A69G A70G | -0.307
55 | G1A G6U C27U A43C C46U | -0.258
56 | G1A G6U C27U A43C C66A C71U | -0.498
57 | G1A G6A C27U A43C C66U A70U C71U | -0.381
58 | G1A G6U A43C C46U C66U C71U | -0.275
59 | G1A G6U C27U A43C C71U | -0.352
60 | G1A G6A C27U A43C C46U C66A A69G A70G C71U | -0.302
61 | G1A G6U A43C C46U C66A | -0.278
62 | G1A G6U A43C C46U C66U | -0.286
63 | G1A G6A C27U A43C C46U C66U C71U | -0.166

Row | Variant | yeast fitness (ln)
64 | G1A G6A C27U A43C C66A A70G C71U | -0.267
65 | G1A G6A C27U C46U C66U | -0.421
66 | G1A G6U C27U A43C C66A A69G A70G C71U | -0.417
67 | G1A G6A C46U C66U A69G A70G C71U | -0.0914
68 | G1A G6A C66U A69G A70G C71U | -0.145
69 | G1A G6U C27U A43C | -0.258
70 | G1A G6A C27U C46U C66U C71U | -0.0279
71 | G1A G6U A43C C46U | -0.155
72 | G1A G6U A43C C66U A69G C71U | -0.587
73 | G1A G6A C46U A69G A70G C71U | -0.129
74 | G1A G6U C27U A43C C66U A69G A70G | -0.51
75 | G1A G6U C27U A43C C66U A69G A70U | -0.469
76 | G1A G6A C27U C46U C66U A70U | -0.198
77 | G1A G6A C27U C46U C66U A70G | -0.236
78 | G1A G6U C27U A43C C46U C66U A69G A70G C71U | -0.501
79 | G1A G6A C27U C66A A70G C71U | -0.473
80 | G1A G6A C27U C46U C71U | -0.253
81 | G1A G6A C27U C46U C66U A69G A70G C71U | -0.698
82 | G1A G6U A43C A69G C71U | -0.28
83 | G1A G6U A43C C66U A69G A70U C71U | -0.433
84 | G1A G6U C27U A43C C46U A69G A70U C71U | -0.475
